# Assay results reported in ChEMBL document CHEMBL2203123, “Synthesis and biological evaluation of some hydrazone derivatives as new anticandidal and anticancer agents” (Eur J Med Chem, 2012).
# Test system: Nakaseomyces glabratus
# Experiment: Antifungal activity against Candida glabrata Anadolu University clinical isolate after 24 hrs by microdilution susceptibility assay
# Format: functional
# Conditions: not given
# Outline: (§1)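 Broth microdilution in Mueller Hinton Broth, compounds from DMSO stocks diluted serially; inocula standardized to 10^6 CFU/mL (McFarland 0.5) from overnight MHB cultures. Plates held 37 °C for 24 h; MIC taken as first well without turbidity, aided by 1% tetrazolium violet added for 3 h at 37 °C. Ketoconazole reference.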
row,Structure (SMILES),MIC
1,Cn1nnnc1SCC(=O)N/N=C/c1ccc(Cl)cc1Cl,> 8000 µg/mL
2,Cn1nnnc1SCC(=O)N/N=C/c1c(Cl)cccc1Cl,> 8000 µg/mL
3,C/C(=N\NC(=O)CSc1nnnn1C)c1ccccc1Cl,> 8000 µg/mL
4,C/C(=N\NC(=O)CSc1nnnn1C)c1cccc(Cl)c1,> 8000 µg/mL
5,C/C(=N\NC(=O)CSc1nnnn1C)c1ccc(Cl)cc1,> 8000 µg/mL
6,C/C(=N\NC(=O)CSc1nnnn1C)c1ccc(Cl)cc1Cl,> 8000 µg/mL
7,C/C(=N\NC(=O)CSc1nnnn1C)c1cc(Cl)ccc1Cl,> 8000 µg/mL
8,Cn1nnnc1SCC(=O)N/N=C/c1cccc(F)c1,> 8000 µg/mL
9,Cn1nnnc1SCC(=O)N/N=C/c1ccccc1Cl,> 8000 µg/mL
10,CC(=O)N1CCN(c2ccc(OCC3COC(Cn4ccnc4)(c4ccc(Cl)cc4Cl)O3)cc2)CC1 (stereo not drawn) [KETOCONAZOLE],1 µg/mL

# Test system: Candida albicans
# Experiment: Antifungal activity against Candida albicans ATCC 10231 after 24 hrs by microdilution susceptibility assay
# Format: functional
# Conditions: ATCC 10231, 24 h
# Outline: as §1
row,Structure (SMILES),MIC
1,Cn1nnnc1SCC(=O)N/N=C/c1ccc(Cl)cc1Cl,> 8000 µg/mL
2,Cn1nnnc1SCC(=O)N/N=C/c1c(Cl)cccc1Cl,> 8000 µg/mL
3,C/C(=N\NC(=O)CSc1nnnn1C)c1ccccc1Cl,> 8000 µg/mL
4,C/C(=N\NC(=O)CSc1nnnn1C)c1cccc(Cl)c1,> 8000 µg/mL
5,C/C(=N\NC(=O)CSc1nnnn1C)c1ccc(Cl)cc1,> 8000 µg/mL
6,C/C(=N\NC(=O)CSc1nnnn1C)c1ccc(Cl)cc1Cl,> 8000 µg/mL
7,C/C(=N\NC(=O)CSc1nnnn1C)c1cc(Cl)ccc1Cl,> 8000 µg/mL
8,Cn1nnnc1SCC(=O)N/N=C/c1cccc(F)c1,> 8000 µg/mL
9,Cn1nnnc1SCC(=O)N/N=C/c1ccccc1Cl,> 8000 µg/mL
10,CC(=O)N1CCN(c2ccc(OCC3COC(Cn4ccnc4)(c4ccc(Cl)cc4Cl)O3)cc2)CC1 (stereo not drawn) [KETOCONAZOLE],15 µg/mL

# Test system: NIH3T3
# Experiment: Cytotoxicity against mouse NIH/3T3 cells after 24 hrs by XTT assay
# Format: cell-based
# Conditions: NIH3T3, 24 h
# Outline: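 Mouse NIH3T3 fibroblasts grown in DMEM with fetal calf serum, penicillin/streptomycin, 37 °C, 5% CO2; 20,000 cells/well, treated after 24 h with 0.00316 µM-10 mM compound for 24 h. Viability via XTT (3 h, OD 480 nm, reference 680 nm); % inhibition computed and IC50 fitted by non-linear regression.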
row,Structure (SMILES),IC50
1,Cn1nnnc1SCC(=O)N/N=C/c1ccc(Cl)cc1Cl,2.14 mM
2,Cn1nnnc1SCC(=O)N/N=C/c1c(Cl)cccc1Cl,> 10 mM
3,C/C(=N\NC(=O)CSc1nnnn1C)c1ccccc1Cl,6 mM
4,C/C(=N\NC(=O)CSc1nnnn1C)c1cccc(Cl)c1,3.4 mM
5,C/C(=N\NC(=O)CSc1nnnn1C)c1ccc(Cl)cc1,0.1 mM
6,C/C(=N\NC(=O)CSc1nnnn1C)c1ccc(Cl)cc1Cl,1 mM
7,C/C(=N\NC(=O)CSc1nnnn1C)c1cc(Cl)ccc1Cl,1 mM
8,Cn1nnnc1SCC(=O)N/N=C/c1cccc(F)c1,6.32 mM
9,Cn1nnnc1SCC(=O)N/N=C/c1ccccc1Cl,> 10 mM

# Test system: A549
# Experiment: Cytotoxicity against human A549 cells after 24 hrs by XTT assay
# Format: functional, cell-based
# Conditions: A549, 24 h
# Outline: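 A549 cells in RPMI 1640 with 10% fetal calf serum, penicillin/streptomycin, 37 °C, 5% CO2; 20,000 cells/well seeded, after 24 h exposed to compounds at 0.00316 µM-10 mM for 24 h. XTT mitochondrial activity read at 480 nm (reference 680 nm) after 3 h; % inhibition per concentration, IC50 by non-linear regression.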
row,Structure (SMILES),IC50
1,Cn1nnnc1SCC(=O)N/N=C/c1ccc(Cl)cc1Cl,0.5 mM
2,Cn1nnnc1SCC(=O)N/N=C/c1c(Cl)cccc1Cl,1 mM
3,C/C(=N\NC(=O)CSc1nnnn1C)c1ccccc1Cl,6.32 mM
4,C/C(=N\NC(=O)CSc1nnnn1C)c1cccc(Cl)c1,> 10 mM
5,C/C(=N\NC(=O)CSc1nnnn1C)c1ccc(Cl)cc1,6 mM
6,C/C(=N\NC(=O)CSc1nnnn1C)c1ccc(Cl)cc1Cl,0.8 mM
7,C/C(=N\NC(=O)CSc1nnnn1C)c1cc(Cl)ccc1Cl,1.5 mM
8,Cn1nnnc1SCC(=O)N/N=C/c1cccc(F)c1,6.32 mM
9,Cn1nnnc1SCC(=O)N/N=C/c1ccccc1Cl,6.32 mM

# Test system: Pichia kudriavzevii
# Experiment: Antifungal activity against Candida krusei NRRL Y-7179 after 24 hrs by microdilution susceptibility assay
# Format: functional
# Conditions: NRRL Y-7179, 24 h
# Outline: as §1
row,Structure (SMILES),MIC
1,Cn1nnnc1SCC(=O)N/N=C/c1ccc(Cl)cc1Cl,> 8000 µg/mL
2,Cn1nnnc1SCC(=O)N/N=C/c1c(Cl)cccc1Cl,> 8000 µg/mL
3,C/C(=N\NC(=O)CSc1nnnn1C)c1ccccc1Cl,> 8000 µg/mL
4,C/C(=N\NC(=O)CSc1nnnn1C)c1cccc(Cl)c1,> 8000 µg/mL
5,C/C(=N\NC(=O)CSc1nnnn1C)c1ccc(Cl)cc1,> 8000 µg/mL
6,C/C(=N\NC(=O)CSc1nnnn1C)c1ccc(Cl)cc1Cl,> 8000 µg/mL
7,C/C(=N\NC(=O)CSc1nnnn1C)c1cc(Cl)ccc1Cl,> 8000 µg/mL
8,Cn1nnnc1SCC(=O)N/N=C/c1cccc(F)c1,> 8000 µg/mL
9,Cn1nnnc1SCC(=O)N/N=C/c1ccccc1Cl,> 8000 µg/mL
10,CC(=O)N1CCN(c2ccc(OCC3COC(Cn4ccnc4)(c4ccc(Cl)cc4Cl)O3)cc2)CC1 (stereo not drawn) [KETOCONAZOLE],3 µg/mL

# Test system: Candida albicans
# Experiment: Antifungal activity against Candida albicans ATCC 90028 after 24 hrs by microdilution susceptibility assay
# Format: functional
# Conditions: ATCC 90028, 24 h
# Outline: as §1
row,Structure (SMILES),MIC
1,Cn1nnnc1SCC(=O)N/N=C/c1ccc(Cl)cc1Cl,> 8000 µg/mL
2,Cn1nnnc1SCC(=O)N/N=C/c1c(Cl)cccc1Cl,> 8000 µg/mL
3,C/C(=N\NC(=O)CSc1nnnn1C)c1ccccc1Cl,> 8000 µg/mL
4,C/C(=N\NC(=O)CSc1nnnn1C)c1cccc(Cl)c1,> 8000 µg/mL
5,C/C(=N\NC(=O)CSc1nnnn1C)c1ccc(Cl)cc1,> 8000 µg/mL
6,C/C(=N\NC(=O)CSc1nnnn1C)c1ccc(Cl)cc1Cl,> 8000 µg/mL
7,C/C(=N\NC(=O)CSc1nnnn1C)c1cc(Cl)ccc1Cl,> 8000 µg/mL
8,Cn1nnnc1SCC(=O)N/N=C/c1cccc(F)c1,> 8000 µg/mL
9,Cn1nnnc1SCC(=O)N/N=C/c1ccccc1Cl,> 8000 µg/mL
10,CC(=O)N1CCN(c2ccc(OCC3COC(Cn4ccnc4)(c4ccc(Cl)cc4Cl)O3)cc2)CC1 (stereo not drawn) [KETOCONAZOLE],31 µg/mL

# Test system: Nakaseomyces glabratus
# Experiment: Antifungal activity against Candida glabrata Osmangazi University clinical isolate after 24 hrs by microdilution susceptibility assay
# Format: functional
# Conditions: not given
# Outline: as §1
row,Structure (SMILES),MIC
1,Cn1nnnc1SCC(=O)N/N=C/c1ccc(Cl)cc1Cl,> 8000 µg/mL
2,Cn1nnnc1SCC(=O)N/N=C/c1c(Cl)cccc1Cl,> 8000 µg/mL
3,C/C(=N\NC(=O)CSc1nnnn1C)c1ccccc1Cl,> 8000 µg/mL
4,C/C(=N\NC(=O)CSc1nnnn1C)c1cccc(Cl)c1,> 8000 µg/mL
5,C/C(=N\NC(=O)CSc1nnnn1C)c1ccc(Cl)cc1,> 8000 µg/mL
6,C/C(=N\NC(=O)CSc1nnnn1C)c1ccc(Cl)cc1Cl,> 8000 µg/mL
7,C/C(=N\NC(=O)CSc1nnnn1C)c1cc(Cl)ccc1Cl,> 8000 µg/mL
8,Cn1nnnc1SCC(=O)N/N=C/c1cccc(F)c1,> 8000 µg/mL
9,Cn1nnnc1SCC(=O)N/N=C/c1ccccc1Cl,> 8000 µg/mL
10,CC(=O)N1CCN(c2ccc(OCC3COC(Cn4ccnc4)(c4ccc(Cl)cc4Cl)O3)cc2)CC1 (stereo not drawn) [KETOCONAZOLE],15 µg/mL

# Test system: Candida parapsilosis
# Experiment: Antifungal activity against Candida parapsilosis NRRL Y-12696 after 24 hrs by microdilution susceptibility assay
# Format: functional
# Conditions: Lodderomyces parapsilosis, NRRL Y-12696, 24 h
# Outline: as §1
row,Structure (SMILES),MIC
1,Cn1nnnc1SCC(=O)N/N=C/c1ccc(Cl)cc1Cl,> 8000 µg/mL
2,Cn1nnnc1SCC(=O)N/N=C/c1c(Cl)cccc1Cl,> 8000 µg/mL
3,C/C(=N\NC(=O)CSc1nnnn1C)c1ccccc1Cl,> 8000 µg/mL
4,C/C(=N\NC(=O)CSc1nnnn1C)c1cccc(Cl)c1,> 8000 µg/mL
5,C/C(=N\NC(=O)CSc1nnnn1C)c1ccc(Cl)cc1,> 8000 µg/mL
6,C/C(=N\NC(=O)CSc1nnnn1C)c1ccc(Cl)cc1Cl,> 8000 µg/mL
7,C/C(=N\NC(=O)CSc1nnnn1C)c1cc(Cl)ccc1Cl,> 8000 µg/mL
8,Cn1nnnc1SCC(=O)N/N=C/c1cccc(F)c1,> 8000 µg/mL
9,Cn1nnnc1SCC(=O)N/N=C/c1ccccc1Cl,> 8000 µg/mL
10,CC(=O)N1CCN(c2ccc(OCC3COC(Cn4ccnc4)(c4ccc(Cl)cc4Cl)O3)cc2)CC1 (stereo not drawn) [KETOCONAZOLE],3 µg/mL

# Test system: Candida albicans
# Experiment: Antifungal activity against Candida albicans clinical isolate after 24 hrs by microdilution susceptibility assay
# Format: functional
# Conditions: not given
# Outline: as §1
row,Structure (SMILES),MIC
1,Cn1nnnc1SCC(=O)N/N=C/c1ccc(Cl)cc1Cl,> 8000 µg/mL
2,Cn1nnnc1SCC(=O)N/N=C/c1c(Cl)cccc1Cl,> 8000 µg/mL
3,C/C(=N\NC(=O)CSc1nnnn1C)c1ccccc1Cl,> 8000 µg/mL
4,C/C(=N\NC(=O)CSc1nnnn1C)c1cccc(Cl)c1,> 8000 µg/mL
5,C/C(=N\NC(=O)CSc1nnnn1C)c1ccc(Cl)cc1,> 8000 µg/mL
6,C/C(=N\NC(=O)CSc1nnnn1C)c1ccc(Cl)cc1Cl,> 8000 µg/mL
7,C/C(=N\NC(=O)CSc1nnnn1C)c1cc(Cl)ccc1Cl,> 8000 µg/mL
8,Cn1nnnc1SCC(=O)N/N=C/c1cccc(F)c1,> 8000 µg/mL
9,Cn1nnnc1SCC(=O)N/N=C/c1ccccc1Cl,> 8000 µg/mL
10,CC(=O)N1CCN(c2ccc(OCC3COC(Cn4ccnc4)(c4ccc(Cl)cc4Cl)O3)cc2)CC1 (stereo not drawn) [KETOCONAZOLE],3 µg/mL

# Test system: Cyberlindnera jadinii
# Experiment: Antifungal activity against Candida utilis NRRL Y-900 after 24 hrs by microdilution susceptibility assay
# Format: functional
# Conditions: Williopsis jadinii, NRRL Y-900, 24 h
# Outline: as §1
row,Structure (SMILES),MIC
1,Cn1nnnc1SCC(=O)N/N=C/c1ccc(Cl)cc1Cl,> 8000 µg/mL
2,Cn1nnnc1SCC(=O)N/N=C/c1c(Cl)cccc1Cl,> 8000 µg/mL
3,C/C(=N\NC(=O)CSc1nnnn1C)c1ccccc1Cl,> 8000 µg/mL
4,C/C(=N\NC(=O)CSc1nnnn1C)c1cccc(Cl)c1,> 8000 µg/mL
5,C/C(=N\NC(=O)CSc1nnnn1C)c1ccc(Cl)cc1,> 8000 µg/mL
6,C/C(=N\NC(=O)CSc1nnnn1C)c1ccc(Cl)cc1Cl,> 8000 µg/mL
7,C/C(=N\NC(=O)CSc1nnnn1C)c1cc(Cl)ccc1Cl,> 8000 µg/mL
8,Cn1nnnc1SCC(=O)N/N=C/c1cccc(F)c1,> 8000 µg/mL
9,Cn1nnnc1SCC(=O)N/N=C/c1ccccc1Cl,> 8000 µg/mL
10,CC(=O)N1CCN(c2ccc(OCC3COC(Cn4ccnc4)(c4ccc(Cl)cc4Cl)O3)cc2)CC1 (stereo not drawn) [KETOCONAZOLE],15 µg/mL
